How the values were obtained:
Bos taurus [1] = species: Bos taurus; assay: Inhibition of bovine PDE4 using [3H]cAMP as substrate at 10 uM
How it was run: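 Enzyme was PDE4 isolated from the media layer of bovine aorta, run in the two-step activity assay at 1 μM cAMP.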

PBMC [2] = assay: Antiinflammatory activity in human PBMC assessed as inhibition of LPS-induced TNFalpha production at 10 uM after 24 hrs by ELISA relative to control; type: functional
[3] = Inhibition of bovine PDE4 using [3H]cAMP as substrate; set-up: species or system Bos taurus
[4] = Inhibition of PDE6 at 10 uM
Bos taurus [5] = species: Bos taurus; assay: Inhibition of bovine PDE1 using [3H]cAMP as substrate at 10 uM
[6] = target: cGMP-dependent 3',5'-cyclic phosphodiesterase (Homo sapiens, UniProt O00408); assay: Inhibition of human PDE2 using [3H]cAMP as substrate at 10 uM
cGMP-dependent 3',5'-cyclic phosphodiesterase, sequence (O00408 whole entry): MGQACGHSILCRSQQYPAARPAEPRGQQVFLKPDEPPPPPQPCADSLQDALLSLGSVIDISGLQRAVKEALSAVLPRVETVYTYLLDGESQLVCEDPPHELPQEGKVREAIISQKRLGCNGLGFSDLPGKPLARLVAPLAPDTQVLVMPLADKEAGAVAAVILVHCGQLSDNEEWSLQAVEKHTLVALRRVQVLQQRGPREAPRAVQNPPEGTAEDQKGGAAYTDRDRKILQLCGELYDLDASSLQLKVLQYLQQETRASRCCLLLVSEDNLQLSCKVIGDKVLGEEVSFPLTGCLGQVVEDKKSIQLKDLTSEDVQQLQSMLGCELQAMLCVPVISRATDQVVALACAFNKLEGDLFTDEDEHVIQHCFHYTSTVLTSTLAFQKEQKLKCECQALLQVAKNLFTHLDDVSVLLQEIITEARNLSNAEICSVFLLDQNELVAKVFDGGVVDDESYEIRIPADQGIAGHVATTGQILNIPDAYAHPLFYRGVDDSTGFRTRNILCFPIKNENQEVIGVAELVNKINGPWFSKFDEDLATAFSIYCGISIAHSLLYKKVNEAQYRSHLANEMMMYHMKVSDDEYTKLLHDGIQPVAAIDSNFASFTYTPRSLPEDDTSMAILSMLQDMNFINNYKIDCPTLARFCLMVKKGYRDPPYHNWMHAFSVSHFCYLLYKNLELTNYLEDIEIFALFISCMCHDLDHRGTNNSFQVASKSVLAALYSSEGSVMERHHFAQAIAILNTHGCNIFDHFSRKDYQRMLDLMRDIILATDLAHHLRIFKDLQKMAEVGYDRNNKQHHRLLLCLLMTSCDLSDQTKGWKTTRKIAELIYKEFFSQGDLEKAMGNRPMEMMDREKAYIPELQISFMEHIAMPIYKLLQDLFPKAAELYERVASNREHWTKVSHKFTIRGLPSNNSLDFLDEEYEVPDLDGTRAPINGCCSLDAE

Bos taurus [7] = species: Bos taurus; assay: Inhibition of bovine PDE5 using […] as substrate at 10 uM
Mus musculus [8] = assay: Antiinflammatory activity in A/J mouse lung assessed as inhibition of LPS-induced TNFalpha production at 100 umol/kg, po administered 1 hr prior to LPS-challenge measured after 18 hrs relative to vehicle-treated control; type: functional
PBMC [9] = assay: Antiinflammatory activity in human PBMC assessed as inhibition of LPS-induced TNFalpha production after 24 hrs by ELISA; type: functional, cell-based
Mus musculus [10] = assay: Antiinflammatory activity in A/J mouse assessed as inhibition of LPS-induced airway resistance provoked by methacholine at 100 umol/kg, po administered 1 hr prior to LPS-challenge measured after 18 hrs relative to vehicle-treated control; type: functional
Mus musculus [11] = assay: Antiinflammatory activity in A/J mouse lung assessed as inhibition of LPS-induced IL6 production at 100 umol/kg, po administered 1 hr prior to LPS-challenge measured after 18 hrs relative to vehicle-treated control; type: functional
Mus musculus [12] = assay: Antiinflammatory activity in A/J mouse assessed as inhibition of LPS-induced airway elastance provoked by methacholine at 100 umol/kg, po administered 1 hr prior to LPS-challenge measured after 18 hrs relative to vehicle-treated control; type: functional
Mus musculus [13] = assay: Antiinflammatory activity in A/J mouse assessed as inhibition of leukocyte accumulation in bronchoalveolar space at 100 umol/kg, po administered 1 hr prior to LPS-challenge measured after 18 hrs relative to vehicle-treated control; type: functional; conditions: Lung
Mus musculus [14] = assay: Antiinflammatory activity in A/J mouse assessed as inhibition of neutrophil accumulation in bronchoalveolar space at 100 umol/kg, po administered 1 hr prior to LPS-challenge measured after 18 hrs relative to vehicle-treated control; type: functional; conditions: Lung
Bos taurus [15] = species: Bos taurus; assay: Inhibition of bovine PDE3 using [3H]cAMP as substrate at 10 uM
[16] = Inhibition of bovine PDE3 using [3H]cAMP as substrate; set-up: species or system Bos taurus
[17] = target: 3',5'-cyclic-AMP phosphodiesterase 4D (Homo sapiens, UniProt Q08499); assay: Inhibition of human recombinant PDE4D
3',5'-cyclic-AMP phosphodiesterase 4D, sequence (Q08499 whole entry): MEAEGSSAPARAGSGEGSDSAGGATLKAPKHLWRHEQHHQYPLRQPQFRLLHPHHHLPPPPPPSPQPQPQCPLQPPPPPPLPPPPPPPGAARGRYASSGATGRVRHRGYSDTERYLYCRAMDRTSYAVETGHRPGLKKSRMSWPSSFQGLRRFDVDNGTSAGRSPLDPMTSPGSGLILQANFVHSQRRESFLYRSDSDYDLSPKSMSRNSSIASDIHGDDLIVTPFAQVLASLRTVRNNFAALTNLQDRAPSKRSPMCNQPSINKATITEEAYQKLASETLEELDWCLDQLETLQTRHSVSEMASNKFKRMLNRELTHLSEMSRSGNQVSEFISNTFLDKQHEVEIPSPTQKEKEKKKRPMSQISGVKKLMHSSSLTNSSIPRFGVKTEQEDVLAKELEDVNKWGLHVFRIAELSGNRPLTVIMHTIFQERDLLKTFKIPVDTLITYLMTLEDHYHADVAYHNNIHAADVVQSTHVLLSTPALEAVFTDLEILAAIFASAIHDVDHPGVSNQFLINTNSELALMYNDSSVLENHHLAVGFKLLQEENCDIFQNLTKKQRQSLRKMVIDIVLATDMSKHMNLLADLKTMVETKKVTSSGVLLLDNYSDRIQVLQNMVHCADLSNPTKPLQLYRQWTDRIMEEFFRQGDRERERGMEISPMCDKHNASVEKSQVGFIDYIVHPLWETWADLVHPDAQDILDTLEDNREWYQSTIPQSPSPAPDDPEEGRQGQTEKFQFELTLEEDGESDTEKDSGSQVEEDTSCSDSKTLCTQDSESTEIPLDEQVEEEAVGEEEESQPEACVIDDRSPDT

Mus musculus [18] = assay: Antiinflammatory activity in A/J mouse assessed as inhibition of LPS-induced airway elastance provoked by methacholine at 3 mg/kg, po administered 1 hr prior to LPS-challenge measured after 18 hrs relative to vehicle-treated control; type: functional
Mus musculus [19] = assay: Antiinflammatory activity in A/J mouse assessed as inhibition of LPS-induced airway resistance provoked by methacholine at 3 mg/kg, po administered 1 hr prior to LPS-challenge measured after 18 hrs relative to vehicle-treated control; type: functional
Mus musculus [20] = assay: Antiinflammatory activity in A/J mouse assessed as inhibition of neutrophil accumulation in bronchoalveolar space at 3 mg/kg, po administered 1 hr prior to LPS-challenge measured after 18 hrs relative to vehicle-treated control; type: functional; conditions: Lung
Mus musculus [21] = assay: Proemetic activity in A/J mouse assessed as reversal of xylazine/katamine-induced anesthesia at 30 to 200 umol/kg, sc administered 30 mins prior xylazine/ketamine-administration; type: ADME, organism-based; conditions: in vivo, 0.5 h
[22] = target: 3',5'-cyclic-AMP phosphodiesterase 4B (Homo sapiens, UniProt Q07343); assay: Inhibition of human recombinant PDE4B
3',5'-cyclic-AMP phosphodiesterase 4B, sequence (Q07343 whole entry): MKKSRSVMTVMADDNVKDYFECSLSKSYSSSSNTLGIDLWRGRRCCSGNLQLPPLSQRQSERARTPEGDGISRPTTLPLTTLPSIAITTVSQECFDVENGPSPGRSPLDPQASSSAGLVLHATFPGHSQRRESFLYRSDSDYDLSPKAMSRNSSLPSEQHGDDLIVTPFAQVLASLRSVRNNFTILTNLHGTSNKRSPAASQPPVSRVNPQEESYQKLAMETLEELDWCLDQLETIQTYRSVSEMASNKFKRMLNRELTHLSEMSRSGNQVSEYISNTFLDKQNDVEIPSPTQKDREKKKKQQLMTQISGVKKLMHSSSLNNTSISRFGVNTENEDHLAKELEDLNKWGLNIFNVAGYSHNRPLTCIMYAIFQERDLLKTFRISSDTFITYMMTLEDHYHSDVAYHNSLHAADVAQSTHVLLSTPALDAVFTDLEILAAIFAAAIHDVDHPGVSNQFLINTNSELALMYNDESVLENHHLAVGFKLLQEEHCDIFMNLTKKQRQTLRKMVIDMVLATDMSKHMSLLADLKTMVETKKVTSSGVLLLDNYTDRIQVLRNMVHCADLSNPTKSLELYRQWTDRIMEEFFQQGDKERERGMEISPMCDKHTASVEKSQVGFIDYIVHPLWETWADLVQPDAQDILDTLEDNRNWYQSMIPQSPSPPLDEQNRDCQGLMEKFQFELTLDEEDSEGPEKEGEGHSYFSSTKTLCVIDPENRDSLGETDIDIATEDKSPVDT

[23] = target: 3',5'-cyclic-AMP phosphodiesterase 4C (Homo sapiens, UniProt Q08493); assay: Inhibition of human recombinant PDE4C
3',5'-cyclic-AMP phosphodiesterase 4C, sequence (Q08493 whole entry): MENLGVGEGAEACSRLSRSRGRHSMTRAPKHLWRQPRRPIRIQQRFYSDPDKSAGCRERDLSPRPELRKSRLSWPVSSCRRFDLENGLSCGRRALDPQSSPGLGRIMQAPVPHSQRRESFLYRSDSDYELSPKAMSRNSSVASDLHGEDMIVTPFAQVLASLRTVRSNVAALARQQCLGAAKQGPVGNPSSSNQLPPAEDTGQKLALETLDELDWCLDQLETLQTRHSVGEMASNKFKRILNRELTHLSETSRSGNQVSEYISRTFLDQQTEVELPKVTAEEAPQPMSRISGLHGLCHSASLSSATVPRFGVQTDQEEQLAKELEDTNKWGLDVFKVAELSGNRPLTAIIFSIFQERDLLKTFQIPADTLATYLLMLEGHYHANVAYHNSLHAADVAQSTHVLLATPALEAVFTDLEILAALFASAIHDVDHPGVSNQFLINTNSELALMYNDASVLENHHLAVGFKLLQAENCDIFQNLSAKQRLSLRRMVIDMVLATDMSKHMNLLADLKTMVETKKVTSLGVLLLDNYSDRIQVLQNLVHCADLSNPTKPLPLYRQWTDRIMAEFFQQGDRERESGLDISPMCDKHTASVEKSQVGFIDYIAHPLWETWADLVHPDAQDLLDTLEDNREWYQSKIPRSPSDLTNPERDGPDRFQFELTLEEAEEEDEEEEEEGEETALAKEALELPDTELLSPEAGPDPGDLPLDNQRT

[24] = Inhibition of PDE6
[25] = target: 3',5'-cyclic-AMP phosphodiesterase 4A (Homo sapiens, UniProt P27815); assay: Inhibition of human recombinant PDE4A
3',5'-cyclic-AMP phosphodiesterase 4A, sequence (P27815 whole entry): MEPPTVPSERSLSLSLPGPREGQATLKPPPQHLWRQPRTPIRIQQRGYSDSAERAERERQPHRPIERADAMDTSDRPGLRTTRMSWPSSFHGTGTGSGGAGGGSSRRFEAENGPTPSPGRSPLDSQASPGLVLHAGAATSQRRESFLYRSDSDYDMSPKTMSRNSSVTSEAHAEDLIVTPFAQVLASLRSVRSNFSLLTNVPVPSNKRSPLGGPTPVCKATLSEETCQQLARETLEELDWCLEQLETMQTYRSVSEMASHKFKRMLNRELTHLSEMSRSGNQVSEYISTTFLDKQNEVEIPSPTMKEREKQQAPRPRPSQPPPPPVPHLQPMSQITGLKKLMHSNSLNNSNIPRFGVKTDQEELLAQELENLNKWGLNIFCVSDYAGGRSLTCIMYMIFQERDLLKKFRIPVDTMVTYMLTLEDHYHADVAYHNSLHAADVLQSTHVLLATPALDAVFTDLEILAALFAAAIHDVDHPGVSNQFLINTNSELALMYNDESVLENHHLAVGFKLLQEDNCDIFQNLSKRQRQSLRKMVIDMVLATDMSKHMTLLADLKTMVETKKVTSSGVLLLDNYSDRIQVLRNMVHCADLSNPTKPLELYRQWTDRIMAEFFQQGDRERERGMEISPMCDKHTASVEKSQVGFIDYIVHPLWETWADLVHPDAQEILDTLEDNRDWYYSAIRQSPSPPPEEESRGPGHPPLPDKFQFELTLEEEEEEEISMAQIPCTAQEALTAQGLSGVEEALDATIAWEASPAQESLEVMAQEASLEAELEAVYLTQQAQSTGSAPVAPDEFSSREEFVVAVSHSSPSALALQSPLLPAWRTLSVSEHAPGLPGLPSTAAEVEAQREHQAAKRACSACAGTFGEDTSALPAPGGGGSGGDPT

SMILES: COc1ccc(C(=O)N(C)/N=C/c2ccc3c(c2)OCO3)cc1OC
- inhibition (Bos taurus [1]): 19.8%

SMILES: COc1ccc(/C=N/NC(=O)c2ccc(OC)c(OC)c2)cc1OC
- inhibition (Bos taurus [1]): 10.7%

SMILES: COc1ccc(C2=NN(C)C(=O)c3ccccc3C2)cc1OC
- inhibition (Bos taurus [1]): 76.5%
- inhibition at 10 µM (PBMC [2]): 20%
- IC50 [3]: 7300 nM

SMILES: COc1ccc(C(=O)N/N=C/c2ccc3c(c2)OCO3)cc1OC
- inhibition (Bos taurus [1]): 10.5%

SMILES: COc1ccc(C(=O)N/N=C/c2ccc(OC)c(OC)c2)cc1
- inhibition (Bos taurus [1]): 9.7%

SMILES: COc1ccc(/C=N/NC(=O)c2c(C)nc3ccccn23)cc1OC
- inhibition (Bos taurus [1]): 41.5%

SMILES: COc1ccc(/C=N/NC(=O)c2ccc(OC)c(OC)c2)cc1
- inhibition (Bos taurus [1]): 6.6%

SMILES: COc1ccc(/C=N/N(C)C(=O)c2ccc3c(c2)OCO3)cc1OC
- inhibition [4]: 0.6%
- inhibition (Bos taurus [5]): 0%
- inhibition [6]: 4%
- inhibition (Bos taurus [7]): 5.1%
- inhibition (Bos taurus [1]): 96.3%
- inhibition in vivo at 100 µmol/kg (Mus musculus [8]): 80%
- inhibition at 10 µM (PBMC [2]): 90%
- EC50 (PBMC [9]): 540 nM
- inhibition in vivo at 100 µmol/kg (Mus musculus [10]): 56%
- inhibition in vivo at 100 µmol/kg (Mus musculus [11]): 92%
- IC50 [3]: 110 nM
- inhibition in vivo at 100 µmol/kg (Mus musculus [12]): 64%
- inhibition in vivo at 100 µmol/kg (Mus musculus [13]): 62%
- inhibition in vivo at 100 µmol/kg (Mus musculus [14]): 67%
- inhibition (Bos taurus [15]): 19.4%

SMILES: COc1ccc(/C=N/N(C)C(=O)c2ccccc2)cc1OC
- inhibition [4]: 31.2%
- IC50 [16]: 19600 nM
- inhibition (Bos taurus [5]): 6%
- inhibition [6]: 23.5%
- inhibition (Bos taurus [7]): 22.3%
- inhibition (Bos taurus [1]): 97.1%
- inhibition in vivo at 100 µmol/kg (Mus musculus [8]): 46%
- inhibition at 10 µM (PBMC [2]): 91%
- EC50 (PBMC [9]): 1750 nM
- inhibition in vivo at 100 µmol/kg (Mus musculus [10]): 58%
- inhibition in vivo at 100 µmol/kg (Mus musculus [11]): 53%
- inhibition in vivo at 100 µmol/kg (Mus musculus [12]): 51%
- inhibition in vivo at 100 µmol/kg (Mus musculus [13]): 73%
- inhibition in vivo at 100 µmol/kg (Mus musculus [14]): 68%
- IC50 [17]: 140 nM

SMILES: COc1ccc([C@]2(C#N)CC[C@@H](C(=O)O)CC2)cc1OC1CCCC1 [CILOMILAST]
- inhibition in vivo at 3 mg/kg (Mus musculus [18]): 93%
- inhibition in vivo at 3 mg/kg (Mus musculus [19]): 93%
- inhibition in vivo at 3 mg/kg (Mus musculus [20]): 43%

SMILES: COc1cccc(C(=O)N(C)/N=C/c2ccc(OC)c(OC)c2)c1
- inhibition [4]: 39.5%
- IC50 [16]: 4500 nM
- inhibition (Bos taurus [5]): 18.5%
- inhibition [6]: 40.4%
- inhibition (Bos taurus [7]): 29.1%
- inhibition (Bos taurus [1]): 98.1%
- inhibition in vivo at 100 µmol/kg (Mus musculus [8]): 75%
- inhibition at 10 µM (PBMC [2]): 81%
- EC50 (PBMC [9]): 1270 nM
- inhibition in vivo at 100 µmol/kg (Mus musculus [10]): 70%
- inhibition in vivo at 100 µmol/kg (Mus musculus [11]): 38%
- IC50 [3]: 290 nM
- inhibition in vivo at 100 µmol/kg (Mus musculus [12]): 69%
- inhibition in vivo at 100 µmol/kg (Mus musculus [13]): 73%
- inhibition in vivo at 100 µmol/kg (Mus musculus [14]): 77%

SMILES: COc1ccc(/C=N/NC(=O)c2ccc(Cl)cc2)cc1OC
- inhibition (Bos taurus [1]): 7.5%

SMILES: COc1ccc(/C=N/N(C)C(=O)c2ccc(O)cc2)cc1OC
- Activity (Mus musculus [21]): Non-toxic
- IC50 [16]: 11800 nM
- inhibition (Bos taurus [5]): 28.3%
- inhibition [6]: 39.3%
- inhibition (Bos taurus [7]): 27.9%
- IC50 [22]: 47 nM
- inhibition (Bos taurus [1]): 98.4%
- IC50 [23]: 206 nM
- inhibition in vivo at 100 µmol/kg (Mus musculus [8]): 35%
- inhibition at 10 µM (PBMC [2]): 83%
- EC50 (PBMC [9]): 520 nM
- inhibition in vivo at 100 µmol/kg (Mus musculus [10]): 36%
- inhibition in vivo at 100 µmol/kg (Mus musculus [11]): 6%
- IC50 [3]: 50 nM
- inhibition in vivo at 100 µmol/kg (Mus musculus [12]): 61%
- inhibition in vivo at 100 µmol/kg (Mus musculus [13]): 65%
- inhibition in vivo at 100 µmol/kg (Mus musculus [14]): 60%
- IC50 [24]: 9100 nM
- IC50 [25]: 64 nM
- IC50 [17]: 31 nM

SMILES: COc1ccc(C(=O)N/N=C/c2c(C)nc3ccccn23)cc1OC
- inhibition (Bos taurus [1]): 7.7%

SMILES: COc1ccc(/C=N/N(C)C(=O)c2ccc(OC)c(OC)c2)cc1OC
- IC50 [16]: 18800 nM
- inhibition (Bos taurus [5]): 38.7%
- inhibition [6]: 40.8%
- inhibition (Bos taurus [7]): 30.9%
- inhibition (Bos taurus [1]): 95.8%
- inhibition in vivo at 100 µmol/kg (Mus musculus [8]): 74%
- inhibition at 10 µM (PBMC [2]): 92%
- EC50 (PBMC [9]): 1180 nM
- inhibition in vivo at 100 µmol/kg (Mus musculus [10]): 92%
- inhibition in vivo at 100 µmol/kg (Mus musculus [11]): 65%
- IC50 [3]: 300 nM
- inhibition in vivo at 100 µmol/kg (Mus musculus [12]): 79%
- inhibition in vivo at 100 µmol/kg (Mus musculus [13]): 53%
- inhibition in vivo at 100 µmol/kg (Mus musculus [14]): 50%
- IC50 [24]: 17600 nM

SMILES: COc1ccc(/C=N/NC(=O)c2ccccc2)cc1OC
- inhibition (Bos taurus [1]): 13.1%

SMILES: COc1ccc(/C=N/N(C)C(=O)c2c(C)nc3ccccn23)cc1OC
- inhibition (Bos taurus [1]): 45.9%
